Legend:
[1] = test system: Mus musculus; experiment: Antiparkinsonian activity in caudectomized mouse assessed as onset of curvature at 0.174 umol/g, ip; type: functional
Summary of the method: (§1)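 Hydrochlorides in 0.9% saline (0.4-0.6 mL) were given ip in random groups of six, with 5-6-day intervals between retests. A blinded observer recorded onset and duration of asymmetric posture; mean and SE per six mice.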

[2] = test system: Mus musculus; experiment: Antiparkinsonian activity in caudectomized mouse assessed as duration of curvature at 0.174 umol/g, ip; type: functional; summary of the method: as §1
[3] = test system: Mus musculus; experiment: Antiparkinsonian activity in caudectomized mouse assessed as duration of curvature at 0.348 umol/g, ip; type: functional; summary of the method: as §1
[4] = test system: Mus musculus; experiment: Antiparkinsonian activity in caudectomized mouse assessed as onset of curvature at 0.348 umol/g, ip; type: functional; summary of the method: as §1
[5] = test system: Mus musculus; experiment: Antiparkinsonian activity in caudectomized mouse assessed as duration of curvature at 0.087 umol/g, ip; type: functional; summary of the method: as §1
[6] = test system: Rattus norvegicus; experiment: Antiparkinsonian activity in Nigra-lesioned rat assessed as number of turns per 45 mins at 0.087 umol/g, ip; type: functional
Summary of the method: (§2)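 Male Sprague-Dawley rats given 6-hydroxydopamine stereotaxically into the right substantia nigra. Used ≥4 weeks later if they turned away from the lesion after la (1.0 µg/g). The same six rats were dosed ip at 5-day intervals as hydrochloride in 0.9% saline; a saline-injected rat served as control. Turns were counted in automatic rotometers; mean and SE of total turns and duration.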

[7] = test system: Mus musculus; experiment: Antiparkinsonian activity in caudectomized mouse assessed as onset of curvature at 0.087 umol/g, ip; type: functional; summary of the method: as §1
[8] = test system: Rattus norvegicus; experiment: Antiparkinsonian activity in Nigra-lesioned rat assessed as number of turns per 79 mins at 0.087 umol/g, ip; type: functional; summary of the method: as §2
[9] = test system: Mus musculus; experiment: Antiparkinsonian activity in caudectomized mouse assessed as duration of curvature at 0.003 umol/g, ip; type: functional; summary of the method: as §1
[10] = test system: Mus musculus; experiment: Antiparkinsonian activity in caudectomized mouse assessed as onset of curvature at 0.003 umol/g, ip; type: functional; summary of the method: as §1
[11] = test system: Rattus norvegicus; experiment: Antiparkinsonian activity in Nigra-lesioned rat assessed as number of turns per 83 mins at 0.003 umol/g, ip; type: functional; summary of the method: as §2
[12] = test system: Rattus norvegicus; experiment: Antiparkinsonian activity in Nigra-lesioned rat assessed as number of turns per 98 mins at 0.087 umol/g, ip; type: functional
Summary of the method: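 Male Sprague-Dawley rats given 6-hydroxydopamine stereotaxically into the right substantia nigra. Used ≥4 weeks post-lesion if they rotated away from the lesion after reference agonist (1.0 µg/g ip). Compounds given ip as hydrochloride salts in 0.9% saline, […], to the same six rats at 5-day intervals. Turns counted in automatic rotometers. Mean ± SE of total turns and duration.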

[13] = test system: Mus musculus; experiment: Antiparkinsonian activity in caudectomized mouse assessed as duration of curvature at 0.435 umol/g, ip; type: functional; summary of the method: as §1
[14] = test system: Rattus norvegicus; experiment: Antiparkinsonian activity in Nigra-lesioned rat assessed as number of turns at 0.348 umol/g, ip; type: functional; summary of the method: as §2
[15] = test system: Rattus norvegicus; experiment: Antiparkinsonian activity in Nigra-lesioned rat assessed as number of turns per 48 mins at 0.087 umol/g, ip; type: functional; summary of the method: as §2
[16] = test system: Mus musculus; experiment: Toxicity in caudectomized mouse assessed as mortality at 0.305 umol/g, ip; type: organism-based; settings: in vivo
Summary of the method: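 Caudectomized mice, screened for postural response to la (1.0 µg/g), received hydrochloride ip in 0.9% saline. Deaths during behavioural observation were recorded; in one case eight mice were tested.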

[17] = test system: Mus musculus; experiment: Antiparkinsonian activity in caudectomized mouse assessed as duration of curvature at 0.305 umol/g, ip; type: functional; summary of the method: as §1

Compound: CCCCCN(C)CCc1ccc(O)c(O)c1.Cl
- Time [1]: 3.8 min
- Time [2]: 2.5 min
- Time [3]: 20.6 min
- Time [4]: 14.6 min
- Time [5]: 0 min

Compound: CCCCN(CCC)CCc1ccc(O)c(O)c1.Cl
- Activity [6]: 552
- Time [7]: 4.6 min
- Time [5]: 6.5 min

Compound: CCCCCN(CCC)CCc1ccc(O)c(O)c1.I
- Time [7]: 4.2 min
- Activity [8]: 628
- Time [5]: 14 min

Compound: CN1CCc2cccc3c2[C@H]1Cc1ccc(O)c(O)c1-3 [APOMORPHINE]
- Time [9]: 14.2 min
- Time [10]: 5 min
- Activity [11]: 828

Compound: CCCCCNCCc1ccc(O)c(O)c1.Cl
- Time [3]: 0 min

Compound: CC(C)CNCCc1ccc(O)c(O)c1.Cl
- Time [3]: 0 min

Compound: CCCN(CCc1ccccc1)CCc1ccc(O)c(O)c1.Cl
- Activity [12]: 1065
- Time [7]: 5 min
- Time [5]: 15.4 min

Compound: Cl.Oc1ccc(CCNCCc2ccccc2)cc1O
- Time [3]: 0 min

Compound: CC(C)CN(C)CCc1ccc(O)c(O)c1.Cl
- Time [1]: 4 min
- Time [2]: 2.8 min
- Time [3]: 31.8 min
- Time [4]: 3.6 min
- Time [5]: 0 min

Compound: CCCN(CCc1ccc(O)c(O)c1)CC(C)C.Cl
- Time [7]: 3.9 min
- Time [5]: 10 min

Compound: CCCCN(CCCC)CCc1ccc(O)c(O)c1.Cl
- Time [3]: 0 min
- Time [13]: 0 min

Compound: CCCCN(CCC)CCc1ccc2c(c1)OCO2.Cl
- Activity [14]: 0
- Time [3]: 0 min

Compound: CN(CCc1ccccc1)CCc1ccc(O)c(O)c1.Cl
- Time [3]: 21.2 min
- Time [4]: 6.7 min
- Time [5]: 0 min

Compound: CCCCN(CCC)CCc1ccc(O)c(O)c1.I
- Activity [15]: 457
- Time [7]: 3.5 min
- Time [5]: 6.7 min

Compound: CCCCCN(CCCCC)CCc1ccc(O)c(O)c1.Cl
- Activity [16]: Toxic
- Time [17]: 0 min
